Consider 27 molecules from ChEMBL document CHEMBL1132256, “Structure-activity relationships for substituted bis(acridine-4-carboxamides): a new class of anticancer agents” (J Med Chem, 1999).

Assay [1] concerns MCF7. As to the kind of experiment: inhibitory activity against multi drug resistant MCF cell line. It counts as functional. The conditions noted are these: Homo sapiens, in the assay text read “MCF7 cell line” for “multi drug resistant MCF cell line”. In outline: (§1)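 Tested in the NCI human cell line panel. GI50 = drug concentration (nM) giving growth inhibition to 50% of controls; values below 10 nM were taken as 10 nM in calculations.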

Assay [2] concerns P388. As to the kind of experiment: Inhibitory activity against Murine […]. It counts as functional, cell-based. The conditions noted are these: Mus musculus. The procedure, abridged: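 Murine P388 leukemia cells seeded at 4.5 × 10^3 cells/well, cultured 3 days with drug; growth measured by [3H]TdR uptake. IC50 = drug concentration (nM) reducing cell number to 50% of controls. Independent assays in duplicate, CV ca. 25%.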

The test system of assay [3] is SK-OV-3. As to the kind of experiment: inhibitory activity against ovarian carcinoma SKOV3 cell line. It counts as functional. As to conditions: Homo sapiens. The procedure, abridged: as §1
Assay [4] relates to HCT-116. As to the kind of experiment: inhibitory activity against colon HCT116 cell line. The assay is classed as functional. As to conditions: Homo sapiens. In outline: as §1
For assay [5], the system named is Lewis lung carcinoma cell line. As to the kind of experiment: Inhibitory activity of tested against Murine Lewis lung carcinoma. It counts as functional, cell-based. As to conditions: Mus musculus. The procedure, abridged:
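Lewis lung carcinoma (LLTC) cells at 10^3 cells/well, 4-day continuous drug exposure, growth read by sulforhodamine assay. IC50 (nM) = concentration giving 50% of control cell number. Duplicate independent assays, CV ca. 25%.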

For assay [6], the system named is Jurkat. As to the kind of experiment: Ratio of inhibitory activity against doxorubicin resistant jurkat cells to inhibitory activity against wild type human jurkat cells. The assay is classed as functional. In outline:
(§2)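 Wild-type Jurkat (JLC) and its amsacrine-resistant (JLA) or doxorubicin-resistant (JLD) sublines each seeded at 3.75 × 10^3 cells/well, 4 days with drug, sulforhodamine read-out. IC50 (nM) for 50% of control cell number; ratio = resistant-line IC50 divided by JLC IC50. Duplicate assays, CV ca. 25%.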

For assay [7], the system named is CAKI-1. As to the kind of experiment: inhibitory activity against renal tumor […] cell line. As to conditions: Homo sapiens. It counts as functional. The procedure, abridged: as §1
Assay [8] concerns Jurkat. As to the kind of experiment: Concentration required to inhibit 50% growth of human Jurkat cells. It counts as functional, cell-based. In outline:
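Jurkat leukemia (JLC) cells seeded at 3.75 × 10^3 cells/well and exposed to drug for 4 days; growth measured by sulforhodamine assay. IC50 = drug concentration (nM) reducing cell number to 50% of control cultures. Independent assays in duplicate, coefficients of variation ca. 25%.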

The test system of assay [9] is NCI/ADR-RES. As to the kind of experiment: inhibitory activity against multi drug resistant NCI/ADR cell line. The assay is classed as functional. The conditions noted are these: Homo sapiens. In outline:
as §1

Assay [10] deals with Jurkat. As to the kind of experiment: Ratio of inhibitory activity against amsacrine resistant jurkat cells to inhibitory activity against wild type human jurkat cells. The assay is classed as functional. In outline: as §2
Assay [11] relates to HT-29. As to the kind of experiment: inhibitory activity against colon HT-29 cell line. It counts as functional. As to conditions: Homo sapiens. The procedure, abridged:
as §1

On to `Cc1cccc2nc3c(C(=O)NCCCN(C)CCCNC(=O)c4cccc5cc6c(C)cccc6nc45)cccc3cc12`, for which the 50% growth inhibitory concentration (GI50) (commonly the concentration giving 50% growth inhibition) stood at 174 nM in [1]; 594 nM in assay [3]; 13 nM in assay [4]; 58 nM in [7]; 1040 nM in [9]; 60 nM in assay [11]. The values for the 50% inhibitory concentration (IC50) in [2], in assay [5] and in assay [8] were 180 nM, 16 nM and 71 nM, respectively. For the same molecule, the values for the Ratio in assay [6] and in [10] were 1 and 0.7, respectively.
Turning to `COc1ccc2cc3cccc(C(=O)NCCCN(C)CCCNC(=O)c4cccc5cc6ccc(OC)cc6nc45)c3nc2c1`, the IC50 – broadly, the concentration that gives 50% inhibition – came out at 76 nM in [2], 20 nM in [5] and 51 nM in assay [8]. Moreover, the Ratio is reported as 0.8 in assay [6] and 0.5 in [10].
Take `COc1ccc2nc3c(C(=O)NCCCN(C)CCCNC(=O)c4cccc5cc6cc(OC)ccc6nc45)cccc3cc2c1`: the half-maximal inhibitory concentration (IC50) in assay [2] is 132 nM; in [5], 20 nM; in assay [8] it was 147 nM. Moreover, the Ratio in [6] worked out at 1.1; in [10] it was 0.7.
`Cc1ccc(C(=O)NCCCN(C)CCCNC(=O)c2ccc(C)c3cc4ccccc4nc23)c2nc3ccccc3cc12`: the 50% growth inhibitory concentration (GI50) was 54 nM in assay [1]; 1170 nM in [3]; < 10 nM in assay [4]; 42 nM in [7]; 77 nM in assay [9]; < 10 nM in [11]. The half-maximal inhibitory concentration (IC50) in assay [2] was 170 nM; in assay [5], 14 nM; in assay [8] it was 41 nM. Moreover, the figures for the Ratio in assay [6] and in [10] were 1 and 0.6, respectively.
Consider `CC(C)c1ccc2nc3c(C(=O)NCCCN(C)CCCNC(=O)c4cccc5cc6cc(C(C)C)ccc6nc45)cccc3cc2c1`, for which the concentration for half-maximal inhibition (IC50) was determined as 1450 nM in assay [2], 2080 nM in [5] and 2080 nM in assay [8]. Besides, the Ratio in assay [6] and in assay [10] was 1.1 in each case.
With `Cc1ccc(C)c2nc3c(C(=O)NCCCN(C)CCCNC(=O)c4cccc5cc6c(C)ccc(C)c6nc45)cccc3cc12`, the GI50 in assay [1] was < 10 nM; in [3] it was 320 nM; in assay [4], < 10 nM; in [7], < 10 nM; in assay [9], 172 nM; in assay [11] it was < 10 nM. Moreover, the IC50 came out at 24 nM in assay [2], 3.2 nM in assay [5] and 11 nM in assay [8]. For the same molecule, the values for the Ratio in [6] and in [10] were 0.7 and 0.4, respectively.
As for `CN(CCCNC(=O)c1cccc2cc3cc(C(C)(C)C)ccc3nc12)CCCNC(=O)c1cccc2cc3cc(C(C)(C)C)ccc3nc12`, the IC50 was found to be 1760 nM in [2], 1400 nM in [5] and 1070 nM in assay [8]. Also, the Ratio in [6] and in assay [10] was 1.1 each time.
As to `CN(CCCNC(=O)c1ccc(Cl)c2cc3ccccc3nc12)CCCNC(=O)c1ccc(Cl)c2cc3ccccc3nc12`, the values for the 50% inhibitory concentration (IC50) in [2], in assay [5] and in assay [8] were 400 nM, 42 nM and 127 nM, respectively. For the same molecule, the Ratio in [6] is on record as 1; in [10] it was 0.6.
Take `Cc1ccc(Cl)c2cc3cccc(C(=O)NCCCN(C)CCCNC(=O)c4cccc5cc6c(Cl)ccc(C)c6nc45)c3nc12`: the results for the IC50 in assay [2], in [5] and in assay [8] were 41 nM, 8.8 nM and 20 nM, respectively. Moreover, the values for the Ratio in [6] and in [10] were 0.7 and 0.5, respectively.
Molecule `COc1cc(NS(C)(=O)=O)ccc1Nc1c2ccccc2nc2ccccc12` [AMSACRINE] had a half-maximal inhibitory concentration (IC50) in [5] of 12 nM. Besides, the Ratio was found to be 74 in assay [6] and 85 in assay [10].
On to `CN(CCCNC(=O)c1cccc2cc3ccc(C(F)(F)F)cc3nc12)CCCNC(=O)c1cccc2cc3ccc(C(F)(F)F)cc3nc12`, for which the figures for the IC50 in assay [2], in [5] and in [8] were 9600 nM, 160 nM and 355 nM, respectively. The Ratio amounted to 1.1 in [6] and 0.6 in assay [10].
Turning to `CC(C)c1cccc2cc3cccc(C(=O)NCCCN(C)CCCNC(=O)c4cccc5cc6cccc(C(C)C)c6nc45)c3nc12`, the IC50 in [2] is 2760 nM; in assay [5], 1050 nM; in [8], 2080 nM. Also, the figures for the Ratio in assay [6] and in [10] were 1.1 and 0.9, respectively.
Turning to `CN(CCCNC(=O)c1cccc2cc3cc(Cl)ccc3nc12)CCCNC(=O)c1cccc2cc3cc(Cl)ccc3nc12`, the IC50 came out at 170 nM in [2], 46 nM in [5] and 136 nM in [8]. Besides, the Ratio was 0.9 in assay [6] and 0.8 in assay [10].
For `Cc1cccc2cc3c(Cl)ccc(C(=O)NCCCN(C)CCCNC(=O)c4ccc(Cl)c5cc6cccc(C)c6nc45)c3nc12`, in that order: 48 nM, 6 nM, 12 nM, 0.6 and 0.3.
For `CN(CCCNC(=O)c1cc(Cl)cc2cc3ccccc3nc12)CCCNC(=O)c1cc(Cl)cc2cc3ccccc3nc12`, the IC50 in assay [2] amounted to 113 nM; in [5] it was 5.9 nM; in assay [8], 46 nM. The Ratio came out at 0.9 in assay [6] and 0.7 in assay [10].
For `CN(CCCNC(=O)c1cccc2cc3cc(Br)ccc3nc12)CCCNC(=O)c1cccc2cc3cc(Br)ccc3nc12`, in that order: 225 nM, 35 nM, 226 nM, 0.9 and 0.7.
For the molecule `CN(CCCNC(=O)c1cccc2cc3ccc(Br)cc3nc12)CCCNC(=O)c1cccc2cc3ccc(Br)cc3nc12`, the IC50 in [2] is 49 nM; in assay [5], 18 nM; in [8], 58 nM. The results for the Ratio in assay [6] and in assay [10] were 0.9 and 0.6, respectively.
Take `Cc1cc(C)c2nc3c(C(=O)NCCCN(C)CCCNC(=O)c4cccc5cc6cc(C)cc(C)c6nc45)cccc3cc2c1`: the IC50 in [2] was found to be 210 nM; in assay [5], 20 nM; in assay [8], 105 nM. Moreover, the Ratio in assay [6] amounted to 0.8; in assay [10] it was 0.5.
As to `CN(CCCNC(=O)c1cccc2cc3cc(N(C)C)ccc3nc12)CCCNC(=O)c1cccc2cc3cc(N(C)C)ccc3nc12`, the IC50 in [2] is 970 nM; in assay [5], 183 nM; in assay [8] it was 760 nM. The Ratio is 0.9 in assay [6] and 1 in assay [10].
As to `CN(CCCNC(=O)c1cccc2cc3ccc(F)cc3nc12)CCCNC(=O)c1cccc2cc3ccc(F)cc3nc12`, the half-maximal inhibitory concentration (IC50) in assay [2] was found to be 24 nM; in [5], 20 nM; in [8] it was 52 nM. In addition, the Ratio in assay [6] was 0.9; in assay [10] it was 0.6.
For the molecule `CCc1ccc2nc3c(C(=O)NCCCN(C)CCCNC(=O)c4cccc5cc6cc(CC)ccc6nc45)cccc3cc2c1`, the IC50 in assay [2] is 1080 nM; in assay [5], 770 nM; in assay [8], 1640 nM. The Ratio is recorded as 1.4 in [6] and 0.9 in [10].
The like results for `CN(CCCNC(=O)c1cccc2cc3ccc(N(C)C)cc3nc12)CCCNC(=O)c1cccc2cc3ccc(N(C)C)cc3nc12` were, in that order, 760 nM, 320 nM, 225 nM, 0.6 and 0.3.
For `Cc1ccc(C(=O)NCCCN(C)CCCNC(=O)c2ccc(C)c3cc4cccc(C)c4nc23)c2nc3c(C)cccc3cc12`, the IC50 in assay [2] amounted to 21 nM; in assay [5] it was 1.4 nM; in [8], 3.9 nM. Moreover, the Ratio in [6] amounted to 0.7; in assay [10], 0.3.
For `CN(CCCNC(=O)c1cccc2cc3cc(F)ccc3nc12)CCCNC(=O)c1cccc2cc3cc(F)ccc3nc12`, in that order: 140 nM, 32 nM, 96 nM, 0.8 and 0.6.
For the molecule `CN(CCCNC(=O)c1cccc2cc3cccc(N(C)C)c3nc12)CCCNC(=O)c1cccc2cc3cccc(N(C)C)c3nc12`, the values for the IC50 in [2], in assay [5] and in [8] were 2130 nM, 670 nM and 180 nM, respectively. For the same molecule, the Ratio is listed as 0.9 in [6] and 0.7 in [10].
For `CN(CCCNC(=O)c1cccc2cc3cc(-c4ccccc4)ccc3nc12)CCCNC(=O)c1cccc2cc3cc(-c4ccccc4)ccc3nc12`, the values for the IC50 in assay [2], in assay [5] and in assay [8] were 710 nM, 610 nM and 1020 nM, respectively. For the same molecule, the figures for the Ratio in assay [6] and in [10] were 1.1 and 1, respectively.
As for `COc1cccc2c1C(=O)c1c(O)c3c(c(O)c1C2=O)C[C@@](O)(C(=O)CO)C[C@@H]3O[C@H]1C[C@H](N)[C@H](O)[C@H](C)O1` [DOXORUBICIN], the half-inhibitory concentration (IC50) was determined as 31 nM in assay [2] and 22 nM in [5]. The Ratio is given as 13 in assay [6] and 4.4 in [10].
